Test results reported in PubChem BioAssay.
The source made the active and inactive calls.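 How the source made its calls, unless noted: active means inhibition above 20% together with a positive visual image hit; inconclusive means visual image hit but inhibition not above 20%; inactive means no visual image hit.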

Key:
[1] = inhibitors of TNFa-induced NFkB p65 translocation, primary screen, imaging, HUVEC, MLSMR starter and 10KST1 sets (AID 438); conditions: HUVEC TNFa-induced p65 nuclear translocation; cell count: measured here: nuclei count (cytotoxicity indicator), at 2.08 µM; inhibition: at 2 µM, stronger effect = higher value, 0% TNFa-plus-vehicle, 100% no-TNFa wells;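 further: compound added about 3h40 before a 20 min TNFalpha stimulation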;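 on inhibition: signal is the nuclear over cytoplasmic p65 intensity ratio per well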
[2] = inhibitors of mutant huntingtin aggregation, primary screen, imaging, exon1htt(103Q)mCFP cells, high-content imaging (AID 483;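 active means visual image review flags a hit and inhibition of aggregation exceeds 20%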;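 further: compound exposure lasted 3 days before fixation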;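 on nuclei count: percent of the per-plate median nuclei count of sample wells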); conditions: exon1htt(103Q)mCFP cell line, aggregate imaging, at 2 µM; inhibition of aggregation: stronger effect = higher value; nuclei count: measured here: cell count, toxicity
[3] = inhibitors of E-selectin induction by TNFa, primary screen, imaging, HUVEC, immunofluorescence, MLSMR starter and 10KST1 sets (AID 487;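 active means visually confirmed hit in the image check and inhibition above 20%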;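 on inhibition: signal is fraction of cell area covered by stained E-selectin grains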;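 on nuclei count: 100% = median nuclei count of all wells on the same plate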); conditions: HUVEC TNFalpha-induced E-selectin immunofluorescence imaging, at 2 µM; inhibition: stronger effect = higher value; nuclei count: measured here: cell number, toxicity
[4] = target: Voltage-gated potassium channel subunit beta-2 (Rattus norvegicus) (UniProt P62483); test: KvBeta enzyme negative modulators, primary screen, biochemical, NADPH fluorescence (AID 622;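 active means fluorescence slope higher than the sample average by over 3 SD, cut at about -0.22 in these data, passing the limit was not always enough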;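 further: slope of raw intensity against log time taken from 70 to 1610 s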); conditions: recombinant KvBeta, 4-cyanobenzaldehyde reduction, at 10 µM, stronger effect = higher value
[5] = target: Voltage-gated potassium channel subunit beta-2 (Rattus norvegicus) (UniProt P62483); test: KvBeta positive modulators, primary screen, biochemical, NADPH fluorescence (AID 623;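 active means NADPH fluorescence slope more negative than the mean of all samples by about 3 SD, 99.7% confidence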;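 further: fluorescence intensity change per second fitted from 20 to 320 s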); conditions: Recombinant KvBeta, NADPH fluorescence decrease slope, 10 min; at 10 µM; stronger effect = lower value
[6] = target: Muscarinic acetylcholine receptor M4 (Homo sapiens) (UniProt P08173); test: compounds altering M4/GIRK thallium flux, either direction, primary screen, M4 allosteric agonist project, cell-based, HEK293 M4/GIRK, BTC-AM (AID 625;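 active means fluorescence slope after compound addition differing from the mean of all tested samples at 99.7% confidence, mostly higher but some lower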;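 further: thallium influx through GIRK channels coupled to M4 in HEK293 cells with BTC-AM dye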); conditions: at 10 µM, actives lie on both sides
In short: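 Material: M4/GIRK1/GIRK2 stable HEK293 cell line. Medium: pH 7.3 thallium assay buffer. Dosing: single compound concentration, 10 µM final. Schedule: 1 h dye loading, 2 min kinetic read. Measured by: kinetic fluorescence with BTC-AM dye. Read-out: post-addition slope, 15–24 s, of baseline-normalized fluorescence. Benchmarks: carbachol and DMSO controls.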

[7] = inhibitors of Sendai virus-induced IRF3 signaling, primary screen, TLR/RLR signaling modifier project, cell-based, Sendai virus stimulus, luciferase, 10K MLSCN set (AID 602276;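 active means inhibition at or above 50% at 10 µM; inactive means inhibition below 50%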;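 further: firefly luciferase from ISG56 promoter only with Renilla not read in this screen; 0% = Sendai virus plus DMSO and 100% = medium plus DMSO without virus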); conditions: HEK293 RL24 IRF3 luciferase reporter, at 10 µM, stronger effect = higher value
[8] = inhibitors of poly I:C-induced TLR3 signaling, primary screen, cell-based, poly I:C stimulus, luciferase, 10K MLSCN set (AID 602277;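 active means inhibition of the reporter signal at or above 50%; inactive means inhibition below 50%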); conditions: HEK293-TLR3 RL24 IRF3 luciferase reporter, at 10 µM, stronger effect = higher value

Chain of Voltage-gated potassium channel subunit beta-2 (Rattus norvegicus) (P62483 whole entry, looked up): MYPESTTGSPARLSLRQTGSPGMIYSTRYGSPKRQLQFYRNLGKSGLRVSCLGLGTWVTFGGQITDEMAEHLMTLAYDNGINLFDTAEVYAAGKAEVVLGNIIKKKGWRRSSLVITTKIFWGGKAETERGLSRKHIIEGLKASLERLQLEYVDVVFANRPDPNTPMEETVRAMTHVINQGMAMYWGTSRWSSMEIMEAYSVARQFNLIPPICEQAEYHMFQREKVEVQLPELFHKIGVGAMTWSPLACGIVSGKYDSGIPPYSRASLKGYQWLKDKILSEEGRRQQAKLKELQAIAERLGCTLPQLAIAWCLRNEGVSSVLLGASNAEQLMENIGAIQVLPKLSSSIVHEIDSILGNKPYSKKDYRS
Chain of Muscarinic acetylcholine receptor M4 (Homo sapiens) (P08173 whole entry, looked up): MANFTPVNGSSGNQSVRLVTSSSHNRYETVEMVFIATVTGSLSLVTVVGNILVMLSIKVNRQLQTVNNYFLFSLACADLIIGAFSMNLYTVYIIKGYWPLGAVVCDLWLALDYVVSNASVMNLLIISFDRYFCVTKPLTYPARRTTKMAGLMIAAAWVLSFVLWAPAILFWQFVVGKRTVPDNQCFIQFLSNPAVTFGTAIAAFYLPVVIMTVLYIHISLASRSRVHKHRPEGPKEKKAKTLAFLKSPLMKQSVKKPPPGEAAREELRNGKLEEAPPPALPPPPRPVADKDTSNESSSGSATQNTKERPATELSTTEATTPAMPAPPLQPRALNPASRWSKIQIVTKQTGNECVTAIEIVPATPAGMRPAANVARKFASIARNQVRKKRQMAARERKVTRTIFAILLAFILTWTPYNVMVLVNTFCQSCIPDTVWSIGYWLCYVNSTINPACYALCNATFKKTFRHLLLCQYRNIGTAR

SMILES | cell count [1] | inhibition [1] | inhibition of aggregation [2] | nuclei count [2] | inhibition [3] | nuclei count [3] | fluorescence slope [4] | NADPH fluorescence slope [5] | fluorescence slope [6] | inhibition [7] | inhibition [8]
Cc1ccc2nc(CSc3nnc(-c4ccco4)n3-c3ccccc3)cc(=O)n2c1 | 509 | -7.8% (inactive) | -2% (inactive) | 115% | -175% (inactive) | 201% | -0.567 (inactive) | -1.2e-06 (inactive) | 0.00636 (inactive) | -11% (inactive) | -20% (inactive)
CCc1nnc(NC(=O)OCc2ccccc2)s1 | 414 | 8.1% (inactive) | 0.2% (inactive) | 99.3% | -59.3% (inactive) | 120% | -0.579 (inactive) | -1.5e-05 (inactive) | 0.00857 (inactive) | -17.2% (inactive) | -43.4% (inactive)
CCCn1nc(NS(=O)(=O)c2ccccc2)c2cc3ccccc3nc21 | 468 | -3.8% (inactive) | -8.5% (inactive) | 110% | 12% (inactive) | 102% | -0.598 (inactive) | 2.9e-05 (inactive) | 0.00512 (inactive) | 6.34% (inactive) | 14.1% (inactive)
Cn1c2ccccc2c2c(C(=O)NCCCN3CCCC3=O)cn(C3CCCCC3)c(=O)c21 | 592 | -17.5% (inactive) | -29.3% (inactive) | 112% | 20.1% (inactive) | 110% | -0.428 (inactive) | 3.4e-05 (inactive) | 0.00608 (inactive) | 9.9% (inactive) | 15.9% (inactive)
COc1ccc(-c2noc(CCC(=O)NCCCN3CCC(Cc4ccccc4)CC3)n2)cc1 | 335 | 7.8% (inactive) | 2% (inactive) | 94% | -46.3% (inactive) | 108% | -0.547 (inactive) | -2.4e-05 (inactive) | 0.00434 (inactive) | 3.44% (inactive) | -1.77% (inactive)
O=C(O)COc1ccc2occ(C(=O)c3ccccc3)c2c1 | 232 | -4.4% (inactive) | 24.2% (inactive) | 94.5% | -56.2% (inactive) | 104% | -0.592 (inactive) | -4.3e-05 (inactive) | 0.00364 (inactive) | 10.3% (inactive) | 4.56% (inactive)
c1nc(NCC2CCCO2)c2[nH]cnc2n1 (stereo not drawn) | 349 | -12.5% (inactive) | 12.3% (inactive) | 90.8% | -27.3% (inactive) | 118% | -0.483 (inactive) | 1.9e-05 (inactive) | 0.00434 (inactive) | 13.9% (inactive) | 16.7% (inactive)
O=c1c2nnn(Cc3ccccc3)c2ncn1-c1ccccc1 | 522 | -8.6% (inactive) | 16.2% (inactive) | 86.9% | 9% (inactive) | 99% | -0.411 (inactive) | -8.2e-05 (inactive) | 0.00572 (inactive) | 14.3% (inactive) | 25.9% (inactive)
COc1ccc(C2C(C(=O)c3sc(C)nc3C)=C(O)C(=O)N2CCN2CCOCC2)cc1 (stereo not drawn) | 438 | 4.5% (inactive) | 0.7% (inactive) | 107% | 31.3% (inactive) | 84.8% | -0.531 (inactive) | -5.5e-05 (inactive) | 0.00651 (inactive) | 4% (inactive) | 1.15% (inactive)
COc1cccc2cc(C(=O)Nc3cccnc3N3CCOCC3)c(=O)oc12 | 348 | -10.5% (inactive) | -13.5% (inactive) | 48.9% | -32.3% (inactive) | 98.9% | -0.573 (inactive) | 1.5e-05 (inactive) | 0.00618 (inactive) | 10.7% (inactive) | 4.05% (inactive)
O=C(NCc1n[nH]c(=S)n1-c1ccc(F)cc1)c1ccco1 | 711 | -16.8% (inactive) | -0.3% (inactive) | 102% | -72.4% (inactive) | 126% | -0.463 (inactive) | -2.7e-05 (inactive) | 0.00529 (inactive) | 12.1% (inactive) | 13.9% (inactive)
O=C(COc1nnnc2ccccc12)N1CCCc2ccccc21 | 327 | 0.2% (inactive) | -10.1% (inactive) | 106% | -50.4% (inactive) | 130% | -0.43 (inactive) | -7.5e-05 (inactive) | 0.00597 (inactive) | 8.08% (inactive) | 16.5% (inactive)
CCCC(C)C(=O)Nc1ccc(C(N)=O)cc1 (stereo not drawn) | 668 | 0.5% (inactive) | 1% (inactive) | 110% | 22.4% (inactive) | 87% | -0.272 (inactive) | -3.2e-05 (inactive) | 0.00544 (inactive) | 11.2% (inactive) | 13.5% (inactive)
CCOC(=O)C1CCCN(C(=O)CNS(=O)(=O)c2ccc(Br)s2)C1 (stereo not drawn) | 232 | 3.3% (inactive) | -8.6% (inactive) | 108% | -33.6% (inactive) | 113% | -0.437 (inactive) | -5.6e-05 (inactive) | 0.00599 (inactive) | 11.6% (inactive) | 8.54% (inactive)
Cc1ccc(S(=O)(=O)N2CCOCC2)cc1C(=O)OCC(=O)N1CCc2ccccc2C1 | 538 | -12.2% (inactive) | 5.4% (inactive) | 98.4% | -184% (inactive) | 132% | -0.4 (inactive) | 5.8e-06 (inactive) | 0.00607 (inactive) | 4.57% (inactive) | 6.74% (inactive)
COc1cccc(-c2cc(C(=O)N3CCCc4ccccc43)no2)c1 | 406 | -23% (inactive) | -4.7% (inactive) | 102% | -13.2% (inactive) | 94.5% | -0.217 (inactive) | -1.8e-05 (inactive) | 0.00726 (inactive) | 0.639% (inactive) | -88.4% (inactive)
Cc1noc(C)c1S(=O)(=O)N1CCC(C(=O)Nc2ccccn2)CC1 | 281 | -5.2% (inactive) | -0.6% (inactive) | 96.1% | -46% (inactive) | 128% | -0.404 (inactive) | 3.5e-05 (inactive) | 0.00606 (inactive) | 13.8% (inactive) | 21.1% (inactive)
N#CC1=C(N)N(c2ccccc2)C2=C(C(=O)CCC2)C1c1cccs1 (stereo not drawn) | 610 | 0% (inactive) | 3.8% (inactive) | 108% | -53.5% (inactive) | 98.1% | -0.362 (inactive) | -4.2e-05 (inactive) | 0.00595 (inactive) | -12.6% (inactive) | -9.24% (inactive)
CCCN1C(=O)SC(CC(=O)Nc2ccc(Br)cc2)C1=O (stereo not drawn) | 246 | -7.8% (inactive) | -2.4% (inactive) | 96.5% | -47.8% (inactive) | 104% | -0.444 (inactive) | 2.7e-05 (inactive) | 0.00512 (inactive) | -2.25% (inactive) | 7.35% (inactive)
Cc1[nH]c(=O)[nH]c(=O)c1S(=O)(=O)N1CCN(c2cccc(Cl)c2)CC1 | 799 | 4.2% (inactive) | -23.7% (inactive) | 104% | -160% (inactive) | 126% | -0.567 (inactive) | -1.8e-05 (inactive) | 0.0059 (inactive) | -13.2% (inactive) | -11.6% (inactive)
O=C(O)CCC(=O)Nc1nc(-c2ccccc2)cs1 | 546 | -24.7% (inactive) | -8.2% (inactive) | 110% | 4.3% (inactive) | 147% | -0.449 (inactive) | 0.00011 (inactive) | 0.00599 (inactive) | 16.3% (inactive) | 23.8% (inactive)
CCOC(=O)c1c(NC(=O)OC)sc(C(=O)N(C)C)c1C | 321 | -5.4% (inactive) | 1.3% (inactive) | 103% | 1.1% (inactive) | 115% | -0.312 (inactive) | -4.5e-05 (inactive) | 0.00682 (inactive) | 7.2% (inactive) | 14.6% (inactive)
COc1ccc(N2CCN(C(=O)CSc3ccccc3N)CC2)cc1 | 334 | -3% (inactive) | 7.8% (inactive) | 96.1% | -18.9% (inactive) | 106% | -0.501 (inactive) | -0.00016 (inactive) | 0.00478 (inactive) | 4.54% (inactive) | 22.7% (inactive)
c1ccc(CC2CCN(Cc3nc(-c4ccccc4)no3)CC2)cc1 | 229 | 4.2% (inactive) | -5.2% (inactive) | 81.6% | -139% (inactive) | 124% | -0.456 (inactive) | -1.9e-05 (inactive) | 0.00542 (inactive) | 5.55% (inactive) | -19% (inactive)
O=C1CS/C(=N\C(=O)N2c3ccccc3Sc3ccccc32)N1 | 373 | 8% (inactive) | 28.4% (inactive) | 87.6% | -22.3% (inactive) | 128% | -0.523 (inactive) | -5.6e-05 (inactive) | 0.00677 (inactive) | 12% (inactive) | 27.5% (inactive)
COc1cc2c(OC)cccc2cc1C(=O)O | 383 | -1.9% (inactive) | -13.5% (inactive) | 102% | -12.2% (inactive) | 92.7% | -0.429 (inactive) | -5.9e-06 (inactive) | 0.0045 (inactive) | 18.2% (inactive) | 8.81% (inactive)
N#CC1=C(N)n2c(s/c(=C\c3ccco3)c2=O)=C(C#N)C1c1ccco1 (stereo not drawn) | 422 | -2.2% (inactive) | 8.3% (inactive) | 106% | -34.4% (inactive) | 116% | -0.565 (inactive) | -3.6e-05 (inactive) | 0.00353 (inactive) | 19.5% (inactive) | 38% (inactive)
CCCCCCC(=O)c1c(C)[nH]c(C(=O)OCC)c1C | 310 | -4.2% (inactive) | 14.4% (inactive) | 59.6% | -54.5% (inactive) | 102% | -0.517 (inactive) | -2.8e-05 (inactive) | 0.00442 (inactive) | -13.2% (inactive) | -55.3% (inactive)
